Data from ChEMBL document CHEMBL1145775, “Development of potential antitumor agents. Synthesis and biological evaluation of a new set of sulfonamide derivatives as histone deacetylase inhibitors” (J Med Chem, 2003).

How the values were obtained:
[1] = The relative effective concentration to induce same level of histone H4 acetylation of human T24 cells by MS-275 at 1 uM; type: functional, T-24
Histone deacetylase 1 = Histone deacetylase 1 (Homo sapiens, UniProt Q13547); assay: Inhibitory activity on partially purified recombinant human Histone deacetylase 1 (HDAC-1)
Histone deacetylase 1, sequence (Q13547 whole entry): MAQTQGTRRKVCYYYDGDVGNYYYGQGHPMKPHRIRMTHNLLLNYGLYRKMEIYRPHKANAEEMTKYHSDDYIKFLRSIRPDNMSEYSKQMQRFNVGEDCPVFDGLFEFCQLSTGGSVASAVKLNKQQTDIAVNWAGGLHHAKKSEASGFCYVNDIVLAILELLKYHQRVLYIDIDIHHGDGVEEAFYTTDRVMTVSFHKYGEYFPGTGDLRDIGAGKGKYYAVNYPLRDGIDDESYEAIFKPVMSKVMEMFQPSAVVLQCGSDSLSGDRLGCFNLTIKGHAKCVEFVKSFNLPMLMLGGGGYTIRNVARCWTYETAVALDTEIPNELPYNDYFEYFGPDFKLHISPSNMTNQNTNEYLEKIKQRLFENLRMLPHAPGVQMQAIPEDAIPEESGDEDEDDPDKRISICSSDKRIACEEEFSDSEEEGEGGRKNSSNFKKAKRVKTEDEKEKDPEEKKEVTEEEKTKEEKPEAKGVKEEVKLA

T-24 = assay: Inhibitory concentration against bladder T24 cell line; type: functional, cell-based; conditions: Homo sapiens
How it was run: (§1)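 MTT assay: cells exposed to a range of compound concentrations for 72 h at 37 °C, 5% CO2. MTT added at 0.5 mg/mL final for 4 h, then solubilized with DMF/SDS buffer (pH 4.7) overnight; absorbance at 570 with 630 reference. OD converted to cell numbers via a standard growth curve.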

HCT-116 [2] = assay: Inhibitory concentration against colon HCT116 cell line; type: functional, cell-based; conditions: Homo sapiens; how it was run: as §1
NCI-H446 = assay: Inhibitory concentration against lung H446 cell line; type: functional, cell-based; conditions: Homo sapiens; how it was run: as §1
SW48 = assay: Inhibitory concentration against colon SW48 cell line; type: functional, cell-based; conditions: Homo sapiens; how it was run: as §1
A549 = assay: Inhibitory concentration against lung A549 cell line; type: functional, cell-based; conditions: Homo sapiens; how it was run: as §1
HCT-116 [3] = assay: In vivo percent inhibitory activity of intraperitoneally administered compound (40 mg/kg/day) against mice […] with HCT116 tumor; type: functional, Homo sapiens
How it was run: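 CD1 nude mice (18–22 g) implanted with 30 mg fragments of serially passaged A549 or HCT116 tumor; randomized at ~100 mm3 mean tumor volume, six per group. Daily intraperitoneal dosing (7 days/week) for 21 days, compound dissolved in DMSO; vehicle-only controls. Body weight and tumor volume monitored three times weekly; percent tumor growth inhibition versus vehicle.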

[4] = test system: Fibroblast MRHF cell line; assay: Inhibitory concentration against normal fibroblast MRHF cell line; type: functional, cell-based; conditions: Homo sapiens; how it was run: as §1
HMEC = assay: Inhibitory concentration against normal epithelial HMEC cell line; type: functional, cell-based; conditions: Homo sapiens; how it was run: as §1
MCF7 = assay: Inhibitory concentration against breast MCF-7 cell line; type: functional, cell-based; conditions: Homo sapiens; how it was run: as §1
DU-145 = assay: Inhibitory concentration against prostate DU145 cell line; type: functional, cell-based; conditions: Homo sapiens; how it was run: as §1
MDA-MB-231 = assay: Inhibitory concentration against breast MDA-MB-231 cell line; type: functional, cell-based; conditions: Homo sapiens; how it was run: as §1

**Q.** Which EC [1] does the source give for `O=C(/C=C/c1ccc(NS(=O)(=O)c2ccc(-c3ccccc3)cc2)cc1)NO` here?
**A.** 1 µM

**Q.** With `COc1ccc(NS(=O)(=O)c2ccc(/C=C/C(=O)NO)cc2)cc1OC` as the compound, how does the IC50 (Histone deacetylase 1) read?
**A.** 50 nM

**Q.** Which results are given for `Cc1ccc(S(=O)(=O)Nc2ccc(/C=C/C(=O)Nc3ccccc3N)cc2)cc1`?
**A.** IC50 (T-24): 8 µM; IC50 (HCT-116 [2]): 4000 nM; IC50 (NCI-H446): 1000 nM; IC50 (SW48): 10 µM; IC50 (A549): 8 µM; Inhibition (HCT-116 [3]): 55%; IC50 [4]: > 37 µM; IC50 (HMEC): > 37 µM; IC50 (MCF7): 6 µM; IC50 (DU-145): 2 µM; IC50 (MDA-MB-231): 2 µM

**Q.** Which IC50 (Histone deacetylase 1) does the source give for `COc1ccc(NC(=O)Nc2ccc(/C=C/C(=O)NO)cc2)cc1OC` here?
**A.** 1000 nM

**Q.** What about the EC [1] of the same compound?
**A.** >25 µM

**Q.** Which IC50 (Histone deacetylase 1) does the source give for `COc1ccc(NS(=O)(=O)c2ccc(/C=C/C(=O)Nc3ccccc3N)cc2)cc1OC` here?
**A.** 3000 nM

**Q.** With `Nc1ccccc1NC(=O)/C=C/c1ccc(NS(=O)(=O)c2ccc(-c3ccccc3)cc2)cc1` as the compound, how does the IC50 (T-24) read?
**A.** > 36 µM

**Q.** And the IC50 (HCT-116 [2])?
**A.** 15000 nM

**Q.** And the IC50 (NCI-H446)?
**A.** 8000 nM

**Q.** What about the IC50 (SW48) of the same compound?
**A.** 30 µM

**Q.** What about the IC50 (A549) of the same compound?
**A.** 18 µM

**Q.** What about the IC50 [4] of the same compound?
**A.** > 25 µM

**Q.** What about the EC [1] of the same compound?
**A.** 15 µM

**Q.** And the IC50 (HMEC)?
**A.** > 36 µM

**Q.** What about the IC50 (MCF7) of the same compound?
**A.** 29 µM

**Q.** What about the IC50 (DU-145) of the same compound?
**A.** 15 µM

**Q.** And the IC50 (MDA-MB-231)?
**A.** 18 µM

**Q.** For `Cc1ccc(NS(=O)(=O)c2ccc(/C=C/C(=O)NO)cc2)cc1`, which IC50 (Histone deacetylase 1) is on record?
**A.** 200 nM

**Q.** What about the EC [1] of the same compound?
**A.** 1 µM

**Q.** Which IC50 (Histone deacetylase 1) does the source give for `CN(C)c1cccc2c(S(=O)(=O)Nc3ccc(/C=C/C(=O)NO)cc3)cccc12` here?
**A.** 200 nM

**Q.** And the EC [1]?
**A.** 5 µM

**Q.** Which IC50 (Histone deacetylase 1) does the source give for `O=C(O)/C=C/c1ccc(NS(=O)(=O)c2ccc(-c3ccccc3)cc2)cc1` here?
**A.** > 25000 nM

**Q.** For `Nc1ccccc1NC(=O)/C=C/C#Cc1ccc(NS(=O)(=O)c2ccccc2)cc1`, which IC50 (Histone deacetylase 1) is on record?
**A.** 5000 nM

**Q.** Which IC50 (Histone deacetylase 1) does the source give for `Nc1ccccc1NC(=O)/C=C/c1ccc(NS(=O)(=O)c2cccc3oc4ccccc4c23)cc1` here?
**A.** 400 nM

**Q.** What about the EC [1] of the same compound?
**A.** 10 µM

**Q.** For `O=C(/C=C/c1ccc(NS(=O)(=O)c2cccc3oc4ccccc4c23)cc1)NO`, which IC50 (Histone deacetylase 1) is on record?
**A.** 40 nM

**Q.** And the EC [1]?
**A.** 1 µM

**Q.** Which EC [1] does the source give for `O=C(/C=C/c1ccc(NS(=O)(=O)c2cccc3ccccc23)cc1)NO` here?
**A.** 5 µM

**Q.** What does the source list for `Nc1ccccc1NC(=O)/C=C/c1ccc(NS(=O)(=O)c2cccc3ccccc23)cc1`?
**A.** IC50 (Histone deacetylase 1): 3000 nM; EC [1]: 10 µM

**Q.** For `Cc1ccc(S(=O)(=O)Nc2ccc(/C=C/C(=O)NO)cc2)cc1`, which EC [1] is on record?
**A.** 10 µM

**Q.** Which results are given for `Cc1ccc(NS(=O)(=O)c2ccc(/C=C/C(=O)Nc3ccccc3N)cc2)cc1`?
**A.** IC50 (Histone deacetylase 1): 2000 nM; IC50 (T-24): 6.5 µM; IC50 (HCT-116 [2]): 3500 nM; IC50 (NCI-H446): 2000 nM; IC50 (SW48): 6.5 µM; IC50 (A549): 9.5 µM; Inhibition (HCT-116 [3]): 37%; IC50 [4]: 34 µM; IC50 (HMEC): > 41 µM; IC50 (MCF7): 11.5 µM; IC50 (DU-145): 7 µM; IC50 (MDA-MB-231): 9 µM

**Q.** With `COc1ccc(S(=O)(=O)Nc2ccc(/C=C/C(=O)Nc3ccccc3N)cc2)cc1` as the compound, how does the IC50 (Histone deacetylase 1) read?
**A.** 1000 nM

**Q.** What about the IC50 (T-24) of the same compound?
**A.** 8 µM

**Q.** What about the IC50 (HCT-116 [2]) of the same compound?
**A.** 2500 nM

**Q.** And the IC50 (NCI-H446)?
**A.** 2000 nM

**Q.** What about the IC50 (SW48) of the same compound?
**A.** 4 µM

**Q.** And the IC50 (A549)?
**A.** 10 µM

**Q.** What about the EC [1] of the same compound?
**A.** 1 µM

**Q.** What about the IC50 (HMEC) of the same compound?
**A.** 38 µM

**Q.** And the IC50 (MCF7)?
**A.** 8 µM

**Q.** And the IC50 (DU-145)?
**A.** 5 µM

**Q.** And the IC50 (MDA-MB-231)?
**A.** 6 µM

**Q.** Which EC [1] does the source give for `O=C(/C=C/c1ccc(NS(=O)(=O)c2cccc3cccnc23)cc1)NO` here?
**A.** 25 µM

**Q.** Which results are given for `Nc1ccccc1NC(=O)/C=C/c1ccc(S(=O)(=O)Nc2ccc(-c3ccccc3)cc2)cc1`?
**A.** IC50 (Histone deacetylase 1): 1000 nM; EC [1]: 5 µM

**Q.** With `O=C(/C=C/c1ccc(S(=O)(=O)Nc2ccc(-c3ccccc3)cc2)cc1)NO` as the compound, how does the EC [1] read?
**A.** 1 µM

**Q.** With `COc1ccc(S(=O)(=O)Nc2ccc(/C=C/C(=O)NO)cc2)cc1` as the compound, how does the EC [1] read?
**A.** 5 µM

**Q.** With `COc1ccc(S(=O)(=O)Nc2ccc(/C=C/C(=O)NO)cc2)cc1OC` as the compound, how does the IC50 (T-24) read?
**A.** 2 µM

**Q.** And the IC50 (HCT-116 [2])?
**A.** 200 nM

**Q.** What about the IC50 (NCI-H446) of the same compound?
**A.** 400 nM

**Q.** What about the IC50 (SW48) of the same compound?
**A.** 0.8 µM

**Q.** What about the IC50 (A549) of the same compound?
**A.** 2 µM

**Q.** And the IC50 [4]?
**A.** 5 µM

**Q.** And the EC [1]?
**A.** 1 µM

**Q.** What about the IC50 (HMEC) of the same compound?
**A.** 20 µM

**Q.** And the IC50 (MCF7)?
**A.** 1.5 µM

**Q.** What about the IC50 (DU-145) of the same compound?
**A.** 0.75 µM

**Q.** And the IC50 (MDA-MB-231)?
**A.** 0.7 µM

**Q.** For `Nc1ccccc1NC(=O)c1ccc(CNC(=O)OCc2cccnc2)cc1` [ENTINOSTAT], which IC50 (T-24) is on record?
**A.** 2.5 µM

**Q.** What about the IC50 (HCT-116 [2]) of the same compound?
**A.** 600 nM

**Q.** What about the IC50 (NCI-H446) of the same compound?
**A.** 1000 nM

**Q.** And the IC50 (SW48)?
**A.** 5 µM

**Q.** And the IC50 (A549)?
**A.** 8 µM

**Q.** And the IC50 [4]?
**A.** > 37 µM

**Q.** What about the IC50 (HMEC) of the same compound?
**A.** > 37 µM

**Q.** And the IC50 (MCF7)?
**A.** 5 µM

**Q.** What about the IC50 (DU-145) of the same compound?
**A.** 1 µM

**Q.** And the IC50 (MDA-MB-231)?
**A.** 3 µM

**Q.** For `O=C(/C=C/C#Cc1cccc(NS(=O)(=O)c2ccccc2)c1)NO` [OXAMFLATIN], which IC50 (Histone deacetylase 1) is on record?
**A.** 100 nM

**Q.** Which results are given for `CC(/C=C/C(=O)NO)=C\[C@@H](C)C(=O)c1ccc(N(C)C)cc1` [TRICHOSTATIN]?
**A.** IC50 (T-24): 4 µM; IC50 (HCT-116 [2]): 900 nM; IC50 (NCI-H446): 1500 nM; IC50 (SW48): 5 µM; IC50 (A549): 4.5 µM; IC50 [4]: 36 µM; IC50 (HMEC): 32 µM; IC50 (MCF7): 10 µM; IC50 (DU-145): 3.5 µM; IC50 (MDA-MB-231): 3.5 µM
